KCNK9 inh: human KCNK9 channel inhibition; Q9NPC2; HEK293 KCNK9, FluxOR thallium flux fluorescence; active compounds read low; B-score at 10 µM; hit rate 1.2% among 310,000; AID 488922;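 active = ratio B-score over 3 SD below the library mean, with starting fluorescence within 5 SD of its mean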;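 note: negative B-score means less thallium flux so channel inhibition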
Kir21 inh: Kir2.1 (mouse) channel inhibition | P35561 | HEK293-Kir2.1, FluxOR thallium flux fluorescence; active compounds read low | AID 1672 | hit rate 0.85% among 310,000 | B-score at 10 µM;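 active = fluorescence ratio B-score at or below minus 3 SD of library scores, with starting-brightness B-score within 2 SD, cut at about -4.2 in these data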;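 note: channel flux triggered by added potassium and thallium sulfate stimulus; B-score of peak minus minimum fluorescence over baseline after thallium stimulus; more negative B-score means stronger Kir2.1 block with less thallium influx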
KCNQ1 act: potentiators or activators of human KCNQ1 potassium channel | CHO-K1 KCNQ1, thallium flux FluxOR fluorescence; active compounds read high | hit rate 0.35% among 310,000 | B-score at 10 µM;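 active = fluorescence ratio B-score, a plate-corrected score, at least three library SD, with initial intensity B-score within 5 SD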
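Test system: CHO-K1 cells stably expressing KCNQ1 / Medium: assay buffer / Also added: depolarizing K+/Tl+ stimulus, K2SO4 and Tl2SO4 each 12.5 mM in 5x stock / Incubation: 90 min dye loading and 20 min compound exposure, both at room temperature / Signal: thallium influx via FluxOR fluorescence, kinetic imaging / Evaluation: B score of baseline-normalized fluorescence ratio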
KCNQ1 inh: inhibitors of human KCNQ1 potassium channel; hit rate 1.3% among 310,000; P51787; B-score at 10 µM; AID 2642; CHO-K1 KCNQ1, FluxOR thallium flux fluorescence; active compounds read high;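 active = compounds whose thallium flux B-score, printed positive for inhibition, exceeds three library SD while starting fluorescence stays within three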;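 note: channel opened by potassium depolarization with thallium stimulus after 20 min compound exposure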
hERG rescue: shields human hERG channel from block by proarrhythmic agents | Q12809 | CHO-hERG, FluxOR thallium flux, dofetilide IC70 present | activation (rescue from dofetilide block), less the hit threshold, % at 10 µM | hit rate 0.51% among 310,000;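 active = activation above the mean of controls blocked by dofetilide plus 5 SD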;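 note: thallium influx through hERG after potassium depolarization seen as dye fluorescence rise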
KCNK3 inh: human KCNK3 channel inhibition, primary screen; O14649; CHO-KCNK3 thallium flux, FluxOR fluorescence; active compounds read low; B-score at 10 µM; hit rate 0.84% among 340,000; AID 602410;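 active = B-score under library mean minus 4 SD, starting fluorescence ratio at most library mean plus 5 SD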;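 note: more negative B-score means stronger inhibition of thallium flux through KCNK3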
KCNQ1 inh valid: confirmation of human KCNQ1 potassium channel inhibitors; inhibition, % at 10 µM; KCNQ1 cell line, FluxOR thallium flux fluorescence; hit rate 93% among 1,600; shares compounds with KCNQ1 inh; AID 588353;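 active = primary screen active, with duplicate mean exceeding buffer control mean plus 3 SD of buffer wells, cut at about 28% in these data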
CHO Tl flux: KCNQ1 inhibitor counter-screen hit in parental CHO cells | AID 588366 | fluorescence ratio (Tl flux) at 10 µM | shares compounds with KCNQ1 inh | parental CHO-K1, FluxOR thallium flux fluorescence ratio; active compounds read low; zero means no signal rise above baseline | hit rate 21% among 1,600;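 active = mean of duplicate thallium-flux fluorescence ratios in parental host cells more than 5 SD below the buffer control mean, cut at about 0.38 in these data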;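 note: ratio is peak minus minimum fluorescence divided by baseline fluorescence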
KCNQ1 APC inh: human KCNQ1 inhibition validated by electrophysiology | KCNQ1-CHO cells, automated patch clamp current | calls only at 10 µM | hit rate 20% among 490 | shares compounds with KCNQ1 inh;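 active = KCNQ1 current drop exceeding 3 SD of negative control wells, seen in both duplicate runs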;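 note: steady state current during a 2 s step from -80 to +40 mV; negative values mean current inhibition and positive values mean potentiation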
KCNQ2 spec: KCNQ1 inhibitor that also blocks rat KCNQ2 channel | shares compounds with KCNQ1 inh | KCNQ2 cells, FluxOR thallium flux fluorescence | inhibition, % at 10 µM | hit rate 71% among 1,600 | AID 651746;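 active = mean percent inhibition of the KCNQ2 thallium signal more than 5 SD above the buffer-only control wells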;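 note: KCNQ2 expressed in CHO cells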
Target sequence (O88943 whole entry, looked up): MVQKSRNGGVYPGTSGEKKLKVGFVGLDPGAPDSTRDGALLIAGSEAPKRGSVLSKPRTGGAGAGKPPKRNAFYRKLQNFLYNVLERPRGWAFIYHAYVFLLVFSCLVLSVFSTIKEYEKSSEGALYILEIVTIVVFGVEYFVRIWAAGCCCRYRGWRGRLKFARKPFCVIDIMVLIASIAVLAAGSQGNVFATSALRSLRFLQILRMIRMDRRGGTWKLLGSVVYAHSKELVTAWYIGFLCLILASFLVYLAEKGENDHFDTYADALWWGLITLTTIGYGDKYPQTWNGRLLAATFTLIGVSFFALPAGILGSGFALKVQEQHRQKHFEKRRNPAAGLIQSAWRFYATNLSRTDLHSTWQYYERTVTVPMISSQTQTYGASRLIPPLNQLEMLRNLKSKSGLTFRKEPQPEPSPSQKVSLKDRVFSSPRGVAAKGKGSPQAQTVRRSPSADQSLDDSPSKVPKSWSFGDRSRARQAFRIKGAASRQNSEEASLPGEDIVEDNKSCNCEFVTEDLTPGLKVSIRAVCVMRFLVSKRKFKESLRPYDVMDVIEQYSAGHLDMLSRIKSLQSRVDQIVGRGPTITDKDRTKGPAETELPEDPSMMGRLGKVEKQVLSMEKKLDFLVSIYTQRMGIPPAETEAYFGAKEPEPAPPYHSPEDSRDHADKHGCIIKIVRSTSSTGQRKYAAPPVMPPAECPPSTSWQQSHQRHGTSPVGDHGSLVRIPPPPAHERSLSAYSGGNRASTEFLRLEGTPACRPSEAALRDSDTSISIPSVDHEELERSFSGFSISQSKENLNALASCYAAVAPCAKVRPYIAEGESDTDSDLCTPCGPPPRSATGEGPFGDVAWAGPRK
KCNQ1 KCNE1 spec: selectivity of KCNQ1 inhibitors: inhibition of human KCNQ1/KCNE1 channel | shares compounds with KCNQ1 inh | KCNQ1/KCNE1 cells, FluxOR thallium flux fluorescence | inhibition, % at 10 µM | hit rate 77% among 1,600 | AID 652147;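 active = mean percent inhibition of duplicate wells above the buffer-only control mean plus 3 SD of those controls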
KCNK9 inh conf: confirmation of human KCNK9 potassium channel inhibitors; shares compounds with KCNK9 inh; HEK293 KCNK9 cells, FluxOR thallium flux fluorescence; inhibition, % at 10 µM; hit rate 43% among 4,900; AID 492992;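 active = thallium signal inhibited by more than 5 SD of the compound-free buffer control wells, on both duplicate plates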
Kir2-1 spec: selectivity of KCNK9 modulators against mouse Kir2.1; AID 492993; Kir2.1 cells, FluxOR thallium flux fluorescence; inhibition, % at 10 µM; hit rate 4% among 4,900; shares compounds with KCNK9 inh;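 active = thallium signal drop more than 5 SD beyond the mean of the no-compound control wells, seen in both duplicate plates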;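 note: signal is fluorescence rise after thallium addition divided by baseline fluorescence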
KCNK9 uninduced: second counter-screen for KCNK9 modulators: effect in non-induced cells. shares compounds with KCNK9 inh. hit rate 40% among 4,900. non-induced KCNK9-HEK293, FluxOR thallium flux. inhibition, % at 10 µM;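 active = thallium signal drop beyond 5 SD of the untreated control mean, on both duplicate plates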
KCNK3 inh conf: human KCNK3 channel inhibition, confirmation assay; AID 651638; ratio percent of control, % at 10 µM; hit rate 99% among 2,400; shares compounds with KCNK3 inh; CHO-KCNK3 thallium flux, FluxOR fluorescence; 0% buffer, 100% carvedilol maximal block;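 active = ratio percent of control, averaged over triplicates, above buffer control mean plus 5 SD, cut at about 64% in these data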;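 note: ratio is the fluorescence rise from min to max over baseline after thallium stimulus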
KCNK3 noninduced: KCNK3 inhibitor counter-screen hit in non-induced cells | shares compounds with KCNK3 inh | non-induced KCNK3 parental cells, FluxOR thallium flux; active compounds read low | thallium flux ratio (lower = more inhibition) at 10 µM | hit rate 40% among 2,400 | AID 651747;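 active = thallium flux ratio, averaged over three wells, more than 5 SD below the buffer control mean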;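 note: host cells are CHO cells without KCNK3 induction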
Hits are given with their value; 0 = inactive; - = not tested or not shown; + = active, no number. The list is not random: actives were taken first. Their share in the collection is about 3.7%.

SMILES	KCNK9 inh	Kir21 inh	KCNQ1 act	KCNQ1 inh	hERG rescue	KCNK3 inh	KCNK9 inh conf	Kir2-1 spec	KCNK9 uninduced	others
CN(C)C(=S)SSC(=S)N(C)C	0	0	0	16	0	0	-	-	-	KCNQ1 inh valid=0;CHO Tl flux=0;KCNQ2 spec=0;KCNQ1 KCNE1 spec=0
COc1ccccc1N1CCN(Cc2cc(C)c(C)cc2O)CC1	0	0	0	0	0	0	-	-	-
COc1cccc(C(=O)C2CCCN(Cc3cccc4c3OCO4)C2)c1 (stereo unspecified)	0	0	0	0	0	0	0	0	0
COc1cccc(C2CC3C(=O)C=CC2N3Cc2ccccc2)c1 (stereo unspecified)	0	0	0	0	0	0	0	0	0
Cn1c(O)c(/C=C/C=Nc2ccccc2)c(=O)n(C)c1=O	0	0	0	0	0	0	-	-	-
CC1(C)OC(c2ccccc2)=C/C(=C/C=C2C(=O)NC(=S)NC2=O)O1	0	0	0	15	0	-	-	-	-	KCNQ1 inh valid=82;CHO Tl flux=0.34;KCNQ2 spec=0;KCNQ1 KCNE1 spec=0
CCCCCCn1c(=O)c(C(=O)Nc2cnccn2)c(O)c2ccccc21	0	0	0	9	0	0	-	-	-	KCNQ1 inh valid=44;CHO Tl flux=0;KCNQ2 spec=0;KCNQ1 KCNE1 spec=0
Nc1ccc(CCN2CCCC2)cc1	0	0	0	0	0	0	-	-	-
COc1ccccc1OCC(=O)N1CCCC(N2CCN(c3ccc(F)cc3)CC2)C1 (stereo unspecified)	0	0	0	0	0	0	0	0	0
C[N+]1(C)CCN(c2ccccc2)CC1	0	0	0	0	0	0	-	-	-
CCCCCCn1c(=O)c(C(=O)Nc2ncccc2O)c(O)c2ccccc21	0	0	0	7	0	0	-	-	-	KCNQ1 inh valid=58;CHO Tl flux=0;KCNQ2 spec=62%;KCNQ1 KCNE1 spec=50%
COc1ccccc1CN1CCCC(C(=O)c2ccccc2SC)C1 (stereo unspecified)	0	0	0	0	0	0	0	0	0
CC1CC(C)CN(C(=O)COC(=O)c2cn(C)c3ccccc23)C1 (stereo unspecified)	-	-	-	-	-	0	-	-	-
CC(C)(C)NC(=O)NC(=O)CN1CC=C(c2ccccc2)CC1	0	0	0	0	0	0	0	0	0
CCOc1ccccc1CN1CCCC(C(=O)c2cc(F)ccc2F)C1 (stereo unspecified)	0	0	0	0	0	0	0	0	0
O=C(CCN1CC2CCC(CC2)C1)c1cccs1	-	-	-	-	-	0	-	-	-
COc1ccc(C(=O)C2CCCN(C3CSCCSC3)C2)c(OC)c1 (stereo unspecified)	0	0	0	0	0	0	-	-	-
O=C(c1ccco1)c1cn(Cc2ccccc2Cl)c2ccccc12	-7.5	0	0	7	0	0	-	-	-	KCNQ1 inh valid=91;CHO Tl flux=0;KCNQ1 APC inh=0;KCNQ2 spec=102%;KCNQ1 KCNE1 spec=152%
Nc1ccc2ccc3cccc[n+]3c2c1	0	0	0	24	0	0	-	-	-	KCNQ1 inh valid=+;CHO Tl flux=0.0075;KCNQ2 spec=0;KCNQ1 KCNE1 spec=0
O=C1/C(=C\c2ccc(Cl)c(Cl)c2)N2CCC1CC2	0	0	0	0	0	0	0	0	0
Cc1ccc(OCCn2cccc2/C=C2/C(=O)NC(=O)N(Cc3ccco3)C2=O)cc1	0	0	0	0	0	0	0	0	0
CCOC(=O)C1(c2ccccc2)CCN(CCC(=O)Nc2ccc(C(=O)OC)cc2)CC1	-	-	-	-	-	0	-	-	-
O=c1cc(C(F)(F)F)c2cc3c4c(c2o1)CCCN4CCC3	0	0	0	37	0	0	-	-	-	KCNQ1 inh valid=+;CHO Tl flux=0.022;KCNQ2 spec=0;KCNQ1 KCNE1 spec=0
CN1C2CCC1CC(=NO)C2	0	0	0	0	0	0	-	-	-
C/C(=N\N1CCCCCC1)c1c(O)n(-c2ccc(Cl)cc2)c(=O)[nH]c1=O	0	0	0	0	0	0	0	0	0
SMILES	KCNK9 inh	Kir21 inh	KCNQ1 act	KCNQ1 inh	hERG rescue	KCNK3 inh	KCNK9 inh conf	Kir2-1 spec	KCNK9 uninduced	others
CCN1CCN(Cc2ccc(C)cc2)CC1	0	0	0	0	0	0	-	-	-
Cn1c(=O)c2c(nc(N/N=C/c3c(O)n(C4CCCCC4)c(=S)[nH]c3=O)n2C)n(C)c1=O	0	0	0	0	0	0	-	-	-
Oc1ccccc1CN(CCc1ccccc1)Cc1ccccc1	-7.9	0	0	9	0	-8.9	-	-	-	KCNQ1 inh valid=108;CHO Tl flux=0;KCNQ1 APC inh=0;KCNQ2 spec=97%;KCNQ1 KCNE1 spec=130%;KCNK3 inh conf=120;KCNK3 noninduced=0.14
CCC1CN1P(=O)(c1ccccc1)N1CC1CC (stereo unspecified)	-	-	-	-	-	0	-	-	-
O=C(c1cccs1)c1cn(Cc2ccccc2Cl)c2ccccc12	0	0	0	0	0	0	-	-	-
COc1cccc(NP(=O)(Oc2ccccc2)Oc2ccccc2)c1	0	0	0	0	0	0	-	-	-
Cc1cc(OCC(=O)N2C[C@H]3C[C@@H](C2)c2cccc(=O)n2C3)c2c(C)c(C)c(=O)oc2c1	0	0	0	0	0	0	-	-	-
COc1cccc(C(=O)C2CCCN(Cc3ccc4nonc4c3)C2)c1 (stereo unspecified)	0	0	0	0	0	0	0	0	0
CC12CCC(=O)C=C1CCC1C2CCC2(C)C(O)CCC12 (stereo unspecified)	-	-	-	-	-	0	-	-	-
O=C(COc1ccccc1Cl)N1CCCC(N2CCN(c3ccc(F)cc3)CC2)C1 (stereo unspecified)	0	0	0	0	0	0	0	0	0
